Measurements as given in ChEMBL document CHEMBL3994667, “Small Molecule Lysyl Oxidase-like 2 (LOXL2) Inhibitors: The Identification of an Inhibitor Selective for LOXL2 over LOX” (ACS Med Chem Lett, 2017).

What was measured:
Lysyl oxidase homolog 2 [1] = molecular target: T1, Lysyl oxidase homolog 2 (Rattus norvegicus, UniProt B5DF27); test: Inhibition of full length recombinant rat LOXL2 expressed in CHO cells assessed as reduction in H2O2 production using DAP as substrate preincubated for 2 hrs followed by substrate addition measured every 2 minutes for 50 minutes in presence of BSA by Amplex red dye based fluorescence assay
T1 sequence (B5DF27 whole entry): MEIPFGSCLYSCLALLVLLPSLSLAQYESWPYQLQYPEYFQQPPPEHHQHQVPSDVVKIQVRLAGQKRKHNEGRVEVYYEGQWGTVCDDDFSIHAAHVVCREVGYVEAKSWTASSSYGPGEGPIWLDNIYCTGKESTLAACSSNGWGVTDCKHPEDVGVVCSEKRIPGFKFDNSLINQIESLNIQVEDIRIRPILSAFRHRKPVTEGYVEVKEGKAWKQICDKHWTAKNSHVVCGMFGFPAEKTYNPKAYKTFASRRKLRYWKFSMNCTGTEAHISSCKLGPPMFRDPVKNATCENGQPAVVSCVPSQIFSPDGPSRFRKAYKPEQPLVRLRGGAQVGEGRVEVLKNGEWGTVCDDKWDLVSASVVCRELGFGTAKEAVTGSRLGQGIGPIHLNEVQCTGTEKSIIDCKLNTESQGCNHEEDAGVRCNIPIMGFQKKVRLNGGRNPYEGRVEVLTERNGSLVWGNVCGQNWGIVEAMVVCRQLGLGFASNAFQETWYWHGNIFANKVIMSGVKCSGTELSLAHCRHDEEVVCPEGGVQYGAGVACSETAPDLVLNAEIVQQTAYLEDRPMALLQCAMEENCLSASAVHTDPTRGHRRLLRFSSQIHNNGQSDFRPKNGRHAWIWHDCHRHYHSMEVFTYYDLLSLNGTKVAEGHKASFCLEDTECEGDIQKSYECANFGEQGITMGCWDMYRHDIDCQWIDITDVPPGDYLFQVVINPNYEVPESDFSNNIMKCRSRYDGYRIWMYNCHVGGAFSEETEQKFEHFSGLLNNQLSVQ
Procedure, shortened: (§1)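 Rodent LOXL2 is tested under the same conditions as the BSA-supplemented assay: conditioned media plus BSA, with DAP as substrate and Amplex Red detection of H2O2. Species are mouse and rat. IC50 is the geometric mean x/÷ geometric standard deviation from 3 determinations.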

Lysyl oxidase homolog 2 [2] = molecular target: T2, Lysyl oxidase homolog 2 (Mus musculus, UniProt P58022); test: Inhibition of full length recombinant mouse LOXL2 expressed in CHO cells assessed as reduction in H2O2 production using DAP as substrate preincubated for 2 hrs followed by substrate addition measured every 2 minutes for 50 minutes in presence of BSA by Amplex red dye based fluorescence assay; assay type: cell-based; procedure, shortened: as §1
T2 sequence (P58022 whole entry): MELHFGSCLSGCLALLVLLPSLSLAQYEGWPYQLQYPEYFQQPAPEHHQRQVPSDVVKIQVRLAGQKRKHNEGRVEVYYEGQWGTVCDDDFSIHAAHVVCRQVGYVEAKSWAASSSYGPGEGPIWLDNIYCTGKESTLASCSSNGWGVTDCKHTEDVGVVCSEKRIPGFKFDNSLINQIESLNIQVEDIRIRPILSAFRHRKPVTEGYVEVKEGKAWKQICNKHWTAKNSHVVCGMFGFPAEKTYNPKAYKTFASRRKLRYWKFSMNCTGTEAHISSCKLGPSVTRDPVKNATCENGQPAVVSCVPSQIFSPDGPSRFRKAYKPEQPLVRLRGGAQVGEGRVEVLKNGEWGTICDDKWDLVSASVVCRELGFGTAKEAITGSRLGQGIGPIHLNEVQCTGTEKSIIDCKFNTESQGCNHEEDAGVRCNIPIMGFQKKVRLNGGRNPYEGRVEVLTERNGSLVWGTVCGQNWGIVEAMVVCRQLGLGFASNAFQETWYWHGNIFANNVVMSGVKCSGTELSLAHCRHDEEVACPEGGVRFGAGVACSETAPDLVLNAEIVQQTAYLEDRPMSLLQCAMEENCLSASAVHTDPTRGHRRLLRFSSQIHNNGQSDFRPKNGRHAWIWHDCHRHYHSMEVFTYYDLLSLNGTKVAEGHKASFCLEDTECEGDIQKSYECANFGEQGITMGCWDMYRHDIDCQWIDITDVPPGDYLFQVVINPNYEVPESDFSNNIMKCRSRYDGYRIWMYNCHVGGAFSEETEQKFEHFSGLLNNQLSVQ

- IC50 (Lysyl oxidase homolog 2 [1]): 136 nM
- IC50 (Lysyl oxidase homolog 2 [2]): 227 nM
SMILES: NCc1ccnc(Cl)c1
